Columns and labels:
[1] = target: Thymidine kinase (Escherichia coli) (UniProt P23331); assay: Compound was tested for the loss of thymidine kinase activity from Escherichia coli after 6 hr at 0 degrees C at 10 mM
Saccharomyces cerevisiae [2] = assay: Time dependent inhibition of hexokinase activity after 6 hr, at 22 degrees celsius, with 5 mM ATP derivative in yeast.
[3] = target: T1, Hexokinase-3 (Rattus norvegicus) (UniProt P27926); assay: Time dependent inhibition of Hexokinase type III activity after 6 h, at 22 degrees celsius, at 5 mM
T1 sequence (whole entry): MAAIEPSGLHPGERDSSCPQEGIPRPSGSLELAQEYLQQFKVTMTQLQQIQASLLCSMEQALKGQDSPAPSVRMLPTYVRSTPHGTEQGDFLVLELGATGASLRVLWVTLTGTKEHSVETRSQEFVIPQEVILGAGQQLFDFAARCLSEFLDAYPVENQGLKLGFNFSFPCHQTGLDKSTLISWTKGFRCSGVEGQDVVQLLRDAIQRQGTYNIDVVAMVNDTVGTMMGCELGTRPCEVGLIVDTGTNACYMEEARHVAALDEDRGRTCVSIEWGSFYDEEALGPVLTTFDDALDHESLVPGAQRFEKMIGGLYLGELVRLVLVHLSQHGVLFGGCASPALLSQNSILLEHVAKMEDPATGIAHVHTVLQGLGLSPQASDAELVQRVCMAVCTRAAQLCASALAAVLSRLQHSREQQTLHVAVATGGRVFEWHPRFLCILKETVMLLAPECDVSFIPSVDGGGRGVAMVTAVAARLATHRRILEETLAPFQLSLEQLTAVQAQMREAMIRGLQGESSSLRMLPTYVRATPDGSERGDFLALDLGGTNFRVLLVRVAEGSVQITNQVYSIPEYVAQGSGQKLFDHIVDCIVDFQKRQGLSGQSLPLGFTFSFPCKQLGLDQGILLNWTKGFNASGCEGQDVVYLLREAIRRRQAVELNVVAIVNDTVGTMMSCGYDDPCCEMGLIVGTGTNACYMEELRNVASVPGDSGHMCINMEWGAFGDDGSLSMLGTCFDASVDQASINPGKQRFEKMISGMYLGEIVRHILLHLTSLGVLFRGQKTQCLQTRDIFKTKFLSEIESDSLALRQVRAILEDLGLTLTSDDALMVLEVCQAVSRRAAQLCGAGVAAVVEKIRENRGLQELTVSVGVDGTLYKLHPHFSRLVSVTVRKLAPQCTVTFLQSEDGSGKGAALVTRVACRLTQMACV

[4] = target: T2, Hexokinase-2 (Rattus norvegicus) (UniProt P27881); assay: Time dependent inhibition of hexokinase 2 activity after 6 h, at 5 mM compound
T2 sequence (whole entry): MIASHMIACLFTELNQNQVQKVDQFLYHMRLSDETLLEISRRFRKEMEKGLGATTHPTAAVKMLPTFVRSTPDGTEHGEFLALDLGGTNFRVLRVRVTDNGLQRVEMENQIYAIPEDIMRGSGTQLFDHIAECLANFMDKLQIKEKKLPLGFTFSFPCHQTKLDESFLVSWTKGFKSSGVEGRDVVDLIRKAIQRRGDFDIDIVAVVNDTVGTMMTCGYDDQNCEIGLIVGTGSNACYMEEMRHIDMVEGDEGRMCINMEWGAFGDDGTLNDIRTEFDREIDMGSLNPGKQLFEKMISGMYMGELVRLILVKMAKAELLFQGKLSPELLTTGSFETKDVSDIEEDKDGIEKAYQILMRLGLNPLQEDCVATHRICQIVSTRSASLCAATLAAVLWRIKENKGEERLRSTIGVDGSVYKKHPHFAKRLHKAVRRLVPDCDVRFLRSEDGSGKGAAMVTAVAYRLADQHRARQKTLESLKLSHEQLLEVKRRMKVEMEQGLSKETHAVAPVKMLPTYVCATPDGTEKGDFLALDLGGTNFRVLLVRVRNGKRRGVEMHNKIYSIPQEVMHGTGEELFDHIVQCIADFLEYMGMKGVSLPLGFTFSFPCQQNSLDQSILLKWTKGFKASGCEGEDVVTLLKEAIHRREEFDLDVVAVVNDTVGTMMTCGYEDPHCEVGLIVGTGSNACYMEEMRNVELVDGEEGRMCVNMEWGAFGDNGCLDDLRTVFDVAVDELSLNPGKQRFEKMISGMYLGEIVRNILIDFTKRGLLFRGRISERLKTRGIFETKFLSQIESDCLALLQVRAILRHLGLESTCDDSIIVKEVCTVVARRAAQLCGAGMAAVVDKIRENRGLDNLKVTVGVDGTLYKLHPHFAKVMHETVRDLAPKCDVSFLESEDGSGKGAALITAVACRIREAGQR

[5] = target: T3, Hexokinase-1 (Rattus norvegicus) (UniProt P05708); assay: Time dependent inhibition of Hexokinase type I activity after 6 h, at 22 degrees celsius, at 5 mM compound
T3 sequence (whole entry): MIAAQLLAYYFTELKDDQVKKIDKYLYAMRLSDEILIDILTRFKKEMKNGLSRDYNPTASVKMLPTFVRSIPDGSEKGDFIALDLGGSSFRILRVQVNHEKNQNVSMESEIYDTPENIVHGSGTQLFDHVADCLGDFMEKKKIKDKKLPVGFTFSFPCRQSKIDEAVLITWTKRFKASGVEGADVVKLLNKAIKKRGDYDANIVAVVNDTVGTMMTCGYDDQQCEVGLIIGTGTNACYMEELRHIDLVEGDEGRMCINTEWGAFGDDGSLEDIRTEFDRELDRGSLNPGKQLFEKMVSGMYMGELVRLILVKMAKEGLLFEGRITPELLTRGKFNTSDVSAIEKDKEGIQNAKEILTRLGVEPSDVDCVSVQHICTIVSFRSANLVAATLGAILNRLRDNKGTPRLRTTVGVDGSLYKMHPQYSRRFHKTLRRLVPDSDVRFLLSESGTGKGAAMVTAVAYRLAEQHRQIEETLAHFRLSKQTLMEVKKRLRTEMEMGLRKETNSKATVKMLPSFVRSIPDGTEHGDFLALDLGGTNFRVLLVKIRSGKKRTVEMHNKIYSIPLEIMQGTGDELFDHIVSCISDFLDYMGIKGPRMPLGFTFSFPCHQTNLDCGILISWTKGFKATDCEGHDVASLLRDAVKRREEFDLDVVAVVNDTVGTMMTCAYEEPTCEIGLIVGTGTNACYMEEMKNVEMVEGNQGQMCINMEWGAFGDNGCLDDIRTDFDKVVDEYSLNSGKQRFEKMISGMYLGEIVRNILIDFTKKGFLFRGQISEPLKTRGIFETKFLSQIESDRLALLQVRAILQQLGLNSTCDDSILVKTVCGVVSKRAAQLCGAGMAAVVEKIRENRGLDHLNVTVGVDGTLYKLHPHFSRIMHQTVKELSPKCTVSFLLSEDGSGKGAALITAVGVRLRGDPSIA

[6] = Tested for the velocity of 2.8 mM compound relative to that of 2.8 mM MgATP in the assay
Outline: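 E. coli TK substrate test. 0.5 h after adding inhibitor, the mixture was diluted to 2.8 mM derivative in thymidine assay medium without ATP and with 1.42 mM MnCl2. Incubated 15 min at 37 °C, in the linear range. [14C]TMP formed was compared with that from 2.8 mM ATP under the same conditions.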

[7] = target: Thymidine kinase (Escherichia coli) (UniProt P23331); assay: Compound was tested for the initial inhibition of thymidine kinase by 1.4 mM compound in the presence of 5.7 mM ATP
[8] = Compound was tested for substrate constants with yeast hexokinase. Maximal velocity Vmax was reported
Outline: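 Hexokinase KM and Vmax taken from linear double-reciprocal plots of initial velocity vs. nucleotide level. Assays at 22 °C, coupled to glucose-6-phosphate dehydrogenase (A340), in 0.05 M Tris-HCl pH 7.6 with 6.6 mM MgCl2, 10 mM glucose and 0.93 mM NADP. Yeast HK was isoelectric-focused. Rat HK I and III came from liver, HK II from muscle (male Sprague-Dawley).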

[9] = Substrate concentration for half maximal velocity was reported for yeast hexokinase
Outline: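 Coupled glucose-6-phosphate dehydrogenase/NADP assay: A340 rate at 22 °C in 0.05 M Tris-HCl pH 7.6 with 6.6 mM MgCl2, 10 mM α-D-glucose and 0.93 mM NADP, nucleotide varied. KM was taken from linear double-reciprocal plots. Rat HK I and III came from electrofocused, dialysed liver extract, HK II from dialysed muscle extract, and yeast HK was isoelectric-focused.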

[10] = target: T2, Hexokinase-2 (Rattus norvegicus); assay: Substrate activity against Rat hexokinase II as 1:1 Mg complex at 5.0 mM
Outline: (§1)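 Hexokinase activity read at 22 °C as A340 change, coupled to glucose-6-phosphate dehydrogenase, in 0.05 M Tris-HCl pH 7.6 with 6.6 mM MgCl2, 10 mM α-D-glucose and 0.93 mM NADP. Donor was 5.0 mM MgATP derivative (1:1 Mg complex) in place of ATP. Yeast HK was isoelectric-focused. Rat HK I and III came from electrofocused liver extract, HK II from dialysed muscle extract.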

[11] = target: Thymidine kinase (Escherichia coli) (UniProt P23331); assay: Compound was tested for the initial inhibition of thymidine kinase by 1.4 mM compound in the presence of 5.7 mM ATP in Escherichia coli
Saccharomyces cerevisiae [12] = assay: Compound was tested for time dependent inhibition of hexokinase activity after 6 hr, at 22 degrees celsius, with 5 mM ATP derivative in yeast hexokinase
[13] = target: T3, Hexokinase-1 (Rattus norvegicus); assay: Substrate activity for rat hexokinase I as 1:1 Mg complex at 5.0 mM
Outline: as §1

[14] = target: T1, Hexokinase-3 (Rattus norvegicus); assay: Substrate activity for rat hexokinase III as 1:1 Mg complex at 5.0 mM
Outline: as §1

[15] = target: Thymidine kinase (Escherichia coli) (UniProt P23331); assay: Compound was tested for the lose of thymidine kinase activity after 6 hr, at 0 degrees celsius, with 10 mM ATP derivative. values were expressed in percent
Saccharomyces cerevisiae [16] = assay: Substrate activity against yeast hexokinase as 1:1 Mg complexes at 5.0 mM
Outline: as §1

[17] = target: T1, Hexokinase-3 (Rattus norvegicus); assay: Time dependent inhibition of Hexokinase type III activity after 6 hr, at 22 degrees celsius, at 5 mM compound

Thymidine kinase (Escherichia coli), sequence (P23331 whole entry, looked up): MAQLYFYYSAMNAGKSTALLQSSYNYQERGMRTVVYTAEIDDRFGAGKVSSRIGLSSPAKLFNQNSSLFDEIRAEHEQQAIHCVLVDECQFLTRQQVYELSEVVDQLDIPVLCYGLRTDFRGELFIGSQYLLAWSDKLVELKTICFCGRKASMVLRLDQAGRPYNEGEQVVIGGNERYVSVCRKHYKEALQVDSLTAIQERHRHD

| inhibition [1] | inhibition (Saccharomyces cerevisiae [2]) | inhibition [3] | inhibition [4] | inhibition [5] | Velocity [6] | inhibition [7] | Vmax [8] | Km [9] | Relative velocity [10] | inhibition [11] | inhibition (Saccharomyces cerevisiae [12]) | Relative velocity [13] | Relative velocity [14] | inhibition [15] | Relative velocity (Saccharomyces cerevisiae [16]) | inhibition [17] | SMILES |
| --- | --- | --- | --- | --- | --- | --- | --- | --- | --- | --- | --- | --- | --- | --- | --- | --- | --- |
|  |  |  | 0% | 0% | 57% |  |  |  | 0.85 | 16% | 0% | 1.66 | 2.06 | 0% | 0.94 |  | CN(CCCCCCN(C)c1ncnc2c1ncn2[C@@H]1O[C@H](COP(=O)(O)OP(=O)(O)OP(=O)(O)O)[C@@H](O)[C@H]1O)C(=O)CCCCCCNC(=O)CI |
| 0% | 0% | 0% | 0% | 0% | 34% | 9% |  |  |  |  |  |  |  |  |  |  | CN(CCCCN(C)C(=O)CCCCNc1ncnc2c1ncn2[C@@H]1O[C@H](COP(=O)(O)OP(=O)(O)OP(=O)(O)O)[C@@H](O)[C@H]1O)C(=O)CCCCNC(=O)CI |
| 51% | 0% | 0% | 0% | 0% | > 34% | 5% |  |  |  |  |  |  |  |  |  |  | CN(CCCN(C)C(=O)CCCCNc1ncnc2c1ncn2[C@@H]1O[C@H](COP(=O)(O)OP(=O)(O)OP(=O)(O)O)[C@@H](O)[C@H]1O)C(=O)CCCCNC(=O)CI |

The next lines start with the molecule.

| SMILES | inhibition [1] | inhibition (Saccharomyces cerevisiae [2]) | inhibition [3] | inhibition [4] | inhibition [5] | Velocity [6] | inhibition [7] | Vmax [8] | Km [9] | Relative velocity [10] | inhibition [11] | inhibition (Saccharomyces cerevisiae [12]) | Relative velocity [13] | Relative velocity [14] | inhibition [15] | Relative velocity (Saccharomyces cerevisiae [16]) | inhibition [17] |
| --- | --- | --- | --- | --- | --- | --- | --- | --- | --- | --- | --- | --- | --- | --- | --- | --- | --- |
| CN(CCCCN(C)C(=O)CCCNc1ncnc2c1ncn2[C@@H]1O[C@H](COP(=O)(O)OP(=O)(O)OP(=O)(O)O)[C@@H](O)[C@H]1O)C(=O)CCCNC(=O)CI | 0% | 0% | 0% | 0% | 0% | 14% | 12% |  |  |  |  |  |  |  |  |  |  |
| CN(CCCCN(C)c1ncnc2c1ncn2[C@@H]1O[C@H](COP(=O)(O)OP(=O)(O)OP(=O)(O)O)[C@@H](O)[C@H]1O)C(=O)CCCCCNC(=O)OCc1ccccc1 |  |  |  |  |  |  |  | 75% | 300 µM |  |  |  |  |  |  |  |  |
| O=C(CI)NCCCCCNc1ncnc2c1ncn2[C@@H]1O[C@H](COP(=O)(O)OP(=O)(O)OP(=O)(O)O)[C@@H](O)[C@H]1O | 0% | 0% |  |  |  | 13% | 26% |  |  | 0.6 |  |  | 0.92 | 1.31 |  | 0.75 | 0% |
| O=C(CI)NCCCCCCC(=O)NCCCNc1ncnc2c1ncn2[C@@H]1O[C@H](COP(=O)(O)OP(=O)(O)OP(=O)(O)O)[C@@H](O)[C@H]1O | 58% | 0% |  | 0% | 0% | > 25% | 28% |  |  |  |  |  |  |  |  |  |  |
| O=C(CI)NCCCCC(=O)NCCCCCCNc1ncnc2c1ncn2[C@@H]1O[C@H](COP(=O)(O)OP(=O)(O)OP(=O)(O)O)[C@@H](O)[C@H]1O | 0% | 0% | 0% | 0% | 0% | 39% | 12% |  |  |  |  |  |  |  |  |  |  |
| O=C(CI)NCCCCCC(=O)NCCCNc1ncnc2c1ncn2[C@@H]1O[C@H](COP(=O)(O)OP(=O)(O)OP(=O)(O)O)[C@@H](O)[C@H]1O | 74% | 0% | 0% |  | 0% | > 39% | 13% |  |  | 0.57 |  |  | 0.79 | 1.04 |  | 1.06 |  |
